This passage reports EC50 and Activity results from ChEMBL document CHEMBL4014338, “Discovery of Small Molecules as Multi-Toll-like Receptor Agonists with Proinflammatory and Anticancer Activities” (J Med Chem, 2017).

One test deals with T1, Toll-like receptor 9 (Homo sapiens, UniProt Q9NR96).
T1 sequence (Q9NR96 whole entry): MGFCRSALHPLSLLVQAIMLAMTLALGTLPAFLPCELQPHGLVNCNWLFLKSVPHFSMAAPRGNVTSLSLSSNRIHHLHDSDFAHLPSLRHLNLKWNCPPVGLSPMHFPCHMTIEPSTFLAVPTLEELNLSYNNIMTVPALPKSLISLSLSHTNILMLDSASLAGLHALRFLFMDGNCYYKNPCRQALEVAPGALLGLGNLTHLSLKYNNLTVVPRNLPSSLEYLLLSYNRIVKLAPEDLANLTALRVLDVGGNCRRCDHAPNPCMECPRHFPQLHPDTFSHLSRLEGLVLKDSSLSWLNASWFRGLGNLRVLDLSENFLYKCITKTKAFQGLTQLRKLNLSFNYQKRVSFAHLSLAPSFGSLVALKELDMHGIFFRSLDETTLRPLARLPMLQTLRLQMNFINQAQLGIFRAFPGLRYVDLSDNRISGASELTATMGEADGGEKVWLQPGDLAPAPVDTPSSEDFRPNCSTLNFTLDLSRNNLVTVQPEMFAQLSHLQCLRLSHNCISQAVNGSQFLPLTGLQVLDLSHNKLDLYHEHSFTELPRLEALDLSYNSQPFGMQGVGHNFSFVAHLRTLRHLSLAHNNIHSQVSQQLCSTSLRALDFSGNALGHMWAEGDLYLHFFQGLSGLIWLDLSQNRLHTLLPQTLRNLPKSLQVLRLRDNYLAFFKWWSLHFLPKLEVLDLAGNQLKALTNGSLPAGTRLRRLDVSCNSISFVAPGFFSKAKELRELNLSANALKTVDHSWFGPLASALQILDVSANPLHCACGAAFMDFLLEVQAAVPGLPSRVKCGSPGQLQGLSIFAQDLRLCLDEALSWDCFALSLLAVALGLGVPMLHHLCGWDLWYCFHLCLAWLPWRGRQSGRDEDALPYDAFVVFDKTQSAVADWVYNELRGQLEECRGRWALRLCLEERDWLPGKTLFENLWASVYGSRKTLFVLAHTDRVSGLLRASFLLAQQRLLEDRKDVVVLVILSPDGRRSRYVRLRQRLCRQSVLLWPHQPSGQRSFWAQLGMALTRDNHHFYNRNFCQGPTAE
The test is described as follows: Agonist activity at human TLR9 expressed in HEK293 cells assessed as induction of NF-kB activation-mediated SEAP production after 24 hrs by HTS assay. The class given is cell-based. The method in brief:
(§1)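 HEK293 cells stably expressing human TLR8 or TLR9 plus an NF-κB-inducible SEAP reporter, seeded at 5 × 10^4 cells/well for 24 h, then treated for 24 h. Supernatant incubated with QUANTI-Blue at 37 °C for 1 h and OD read at 620 nm. Positive controls were R848 (TLR8) and ODN2006 (TLR9). EC50 reported as mean ± SD.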

The target of test [1] is Toll-like receptor 3/8/9 (Homo sapiens) (UniProt O15455+Q9NR96+Q9NR97). Description: Agonist activity at TLR3/TLR8/TLR9 in human THP1 cells assessed as increase in IL-6 mRNA level after 12 hrs by qRT-PCR method. The class given is cell-based. The method, boiled down: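 THP-1 cells (1.5 × 10^6/well) differentiated with PMA (20 nM) for 2 days, then 24 h in fresh RPMI 1640; nonadherent cells removed. Treated with indicated compound concentrations for 12 h, washed with PBS, and mRNA measured by qRT-PCR. Expressed as fold change versus untreated control, poly I:C (5 μg/mL) as reference. Mean ± SD of three independent experiments.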
Chain of Toll-like receptor 3/8/9 (Homo sapiens) (O15455 whole entry, looked up, one chain of several): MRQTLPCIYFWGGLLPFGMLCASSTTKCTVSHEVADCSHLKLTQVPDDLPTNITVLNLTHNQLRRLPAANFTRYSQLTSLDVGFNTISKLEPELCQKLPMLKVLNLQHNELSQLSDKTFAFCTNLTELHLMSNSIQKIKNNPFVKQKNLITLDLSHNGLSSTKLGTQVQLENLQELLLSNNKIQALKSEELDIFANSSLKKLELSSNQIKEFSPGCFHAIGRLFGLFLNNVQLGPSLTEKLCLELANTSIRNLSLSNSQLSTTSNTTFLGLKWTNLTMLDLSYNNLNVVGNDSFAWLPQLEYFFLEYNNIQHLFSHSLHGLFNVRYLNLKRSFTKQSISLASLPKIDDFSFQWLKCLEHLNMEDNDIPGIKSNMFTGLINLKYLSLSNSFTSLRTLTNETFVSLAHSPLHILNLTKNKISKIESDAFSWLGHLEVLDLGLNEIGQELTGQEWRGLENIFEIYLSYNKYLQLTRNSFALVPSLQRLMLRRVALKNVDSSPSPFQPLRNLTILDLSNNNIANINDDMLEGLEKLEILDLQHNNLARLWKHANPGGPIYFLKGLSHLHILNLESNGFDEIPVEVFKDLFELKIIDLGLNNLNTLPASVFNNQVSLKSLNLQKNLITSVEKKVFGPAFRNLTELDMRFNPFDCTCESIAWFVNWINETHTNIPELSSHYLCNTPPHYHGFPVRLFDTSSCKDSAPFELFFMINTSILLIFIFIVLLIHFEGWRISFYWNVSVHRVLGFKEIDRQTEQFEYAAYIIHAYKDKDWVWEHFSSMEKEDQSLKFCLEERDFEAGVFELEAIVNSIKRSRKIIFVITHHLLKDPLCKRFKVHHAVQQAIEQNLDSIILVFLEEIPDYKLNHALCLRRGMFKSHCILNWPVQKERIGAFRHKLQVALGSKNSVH
On the technique in general: Real-time PCR tracks product formation cycle by cycle.

The next test deals with T2, Toll-like receptor 8 (Homo sapiens, UniProt Q9NR97).
T2 sequence (Q9NR97 whole entry): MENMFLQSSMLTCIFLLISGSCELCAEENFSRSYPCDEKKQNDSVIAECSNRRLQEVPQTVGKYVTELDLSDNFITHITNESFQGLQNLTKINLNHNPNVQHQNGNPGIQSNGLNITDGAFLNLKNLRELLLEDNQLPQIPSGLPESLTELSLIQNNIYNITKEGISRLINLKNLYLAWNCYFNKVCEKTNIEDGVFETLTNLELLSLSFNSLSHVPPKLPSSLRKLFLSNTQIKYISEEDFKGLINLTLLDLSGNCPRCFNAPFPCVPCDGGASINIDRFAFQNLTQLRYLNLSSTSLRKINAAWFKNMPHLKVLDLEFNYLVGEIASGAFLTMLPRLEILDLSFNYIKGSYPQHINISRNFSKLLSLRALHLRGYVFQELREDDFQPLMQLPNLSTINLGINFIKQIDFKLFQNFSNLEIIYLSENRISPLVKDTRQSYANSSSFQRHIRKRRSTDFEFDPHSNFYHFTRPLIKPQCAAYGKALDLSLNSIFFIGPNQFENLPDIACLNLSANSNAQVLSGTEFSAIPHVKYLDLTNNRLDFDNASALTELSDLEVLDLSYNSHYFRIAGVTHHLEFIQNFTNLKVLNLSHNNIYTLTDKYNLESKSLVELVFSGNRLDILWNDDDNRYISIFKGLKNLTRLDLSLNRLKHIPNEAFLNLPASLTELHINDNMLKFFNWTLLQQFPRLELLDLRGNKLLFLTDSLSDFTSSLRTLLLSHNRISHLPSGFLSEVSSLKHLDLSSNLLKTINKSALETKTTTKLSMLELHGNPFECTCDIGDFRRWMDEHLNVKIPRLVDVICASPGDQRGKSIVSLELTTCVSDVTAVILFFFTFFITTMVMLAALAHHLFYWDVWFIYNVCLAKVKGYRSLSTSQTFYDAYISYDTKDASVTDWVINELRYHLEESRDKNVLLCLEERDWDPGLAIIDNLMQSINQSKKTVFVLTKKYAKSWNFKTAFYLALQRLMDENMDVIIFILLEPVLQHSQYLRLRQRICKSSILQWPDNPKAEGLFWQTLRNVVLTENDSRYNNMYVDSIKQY
The test is described as follows: Agonist activity at human TLR8 expressed in HEK293 cells assessed as induction of NF-kB activation-mediated SEAP production after 24 hrs by HTS assay. It is filed as cell-based. The method in brief: as §1

The next test relates to HeLa. The test is described as follows: Cell cycle arrest in human HeLa cells assessed as accumulation at G0/G1 phase at 20 uM after 24 hrs by propidium iodide staining based flow cytometry (reference value: 52%). It is filed as functional. On the technique in general: Flow cytometry measures light scatter and fluorescence of single cells or particles in a stream.

The term EC50 denotes the concentration at which the effect is half-maximal. As for `O=[N+]([O-])c1ccc(COc2cc3c(cc2OCc2ccc([N+](=O)[O-])cc2)OC2(C=C3)CCOCC2)cc1`, the EC50 on Toll-like receptor 9 amounted to 5.66 µM; on Toll-like receptor 8, 13.4 µM. Also, the Activity result in test [1] is “Dose-dependent effect”; in the test with HeLa, 43%.
